These results are taken from ChEMBL document CHEMBL4406862, “Chalcone derivatives targeting mitosis: synthesis, evaluation of antitumor activity and lipophilicity” (Eur J Med Chem, 2019).

One data set concerns MCF7. Nature of the data set: Antiproliferative activity against human MCF7 cells assessed as reduction in cell viability incubated for 48 hrs by sulforhodamine B assay. It counts as functional. The note with it: MCF7, 48 h. In a few lines: (§1)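 Cells in RPMI-1640 with 5% FBS, 37 °C, 5% CO2; seeded 0.05×10^6 cells/well, 24 h, then two-fold serial dilutions from 0 to 150 μM (DMSO up to 0.25%) for 48 h. TCA fixation, SRB stain 30 min, dye solubilized in 10 mM Tris, absorbance 515 nm. GI50 from dose-response curve; mean ± SD, at least three independent experiments in duplicate.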

Data set [1] has as its system NCI-H460. Nature of the data set: Potentiation of paclitaxel-induced cytotoxicity against human NCI-H460 cells assessed as reduction in cell viability at 1 times of GI50 incubated for 48 hrs by MTT assay (reference value: 92.3 %). It counts as functional. In a few lines:
(§2)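 MTT 0.5 mg/ml in serum-free medium 4 h; formazan dissolved in isopropanol/Triton/HCl 2 h; absorbance 570 nm. Viability relative to untreated cells; mean ± SD of at least three independent experiments.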
In general terms: Formazan colour is commonly taken as a measure of viable cells.

For data set [2], the system named is NCI-H460. Nature of the data set: Induction of mitotic arrest in human NCI-H460 cells assessed as mitotic index at 3 times of GI50 incubated for 15 hrs by DAPI staining based phase contrast microscopy (reference value: 11.3 %). In kind it is functional.
Data set [3] deals with NCI-H460. Nature of the data set: Induction of cell death in human NCI-H460 cells assessed as micronucleation at 3 times of GI50 incubated for 24 hrs by DAPI staining based fluorescence microscopy. It counts as functional. In short, it runs like this:
(§3)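 NCI-H460 cells exposed 24 h, DAPI-stained for DNA, nuclear morphology and micronucleation examined by fluorescence microscopy.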

In data set [4] the test system is NCI-H460. Nature of the data set: Induction of mitotic arrest in human NCI-H460 cells assessed as condensed chromosome at 3 times of GI50 incubated for 15 hrs by DAPI staining based phase contrast microscopy. It counts as functional, cell-based. In short, it runs like this: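 NCI-H460 treated 15 h at 3×GI50; DAPI staining of DNA viewed to detect condensed chromosomes of mitotic cells.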

In data set [5] the test system is NCI-H460. Nature of the data set: Induction of cell death in human NCI-H460 cells assessed as abnormal nuclear morphology at 3 times of GI50 incubated for 24 hrs by DAPI staining based fluorescence microscopy. In kind it is functional. In a few lines:
as §3

Data set [6] can be described thus: n-Octanol/water partition coefficient, log P of the compound incubated for 30 mins by spectrophotometry. In kind it is physicochemical.
Data set [7] has as its system NCI-H460. Nature of the data set: Antiproliferative activity against human NCI-H460 cells assessed as reduction in cell viability incubated for 48 hrs by sulforhodamine B assay. In kind it is functional. The note with it: NCI-H460, 48 h. In a few lines:
as §1
Background: In SRB staining, fixed cells bind dye roughly in proportion to their protein.

Data set [8] deals with NCI-H460. Nature of the data set: Induction of mitotic arrest in human NCI-H460 cells assessed as accumulation of bright round shape cells at 3 times of GI50 incubated for 15 hrs by phase contrast microscopy. It counts as functional, cell-based.
For data set [9], the system named is NCI-H460. Nature of the data set: Induction of mitotic arrest in human NCI-H460 cells assessed as abnormal mitotic spindle morphology at 3 times of GI50 incubated for 15 hrs by immunostaining based fluorescence microscopy. It counts as functional, cell-based. In a few lines: (§4)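 NCI-H460 on poly-L-lysine coverslips treated 15 h at 3×GI50; fixed in 2% paraformaldehyde, 0.5% Triton X-100 permeabilization, 10% FBS blocking; mouse anti-α-tubulin (1:2500) then Alexa Fluor 488 secondary (1:1500); DAPI 2 µg/mL. Fluorescence microscopy of spindles; multipolar spindles as percentage of total spindles; mean ± SD, three independent experiments.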

In data set [10] the test system is NCI-H460. Nature of the data set: Cytotoxicity against human NCI-H460 cells assessed as reduction in cell viability at 0.5 times of GI50 incubated for 48 hrs by MTT assay relative to control. In kind it is functional. In a few lines: as §2
Data set [11] relates to NCI-H460. Nature of the data set: Potentiation of paclitaxel-induced cytotoxicity against human NCI-H460 cells assessed as reduction in cell viability at 0.5 times of GI50 incubated for 48 hrs by MTT assay (reference value: 92.3 %). In kind it is functional. In a few lines: as §2
Data set [12] is described as follows: Lipophilicity, log k of compound in DMPC/buffer incubated for 30 mins by spectrophotometry. The note with it: 0.5 h. It counts as physicochemical. In a few lines:
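DMPC liposomes made by thin-film hydration in HEPES buffer, extruded at 40 °C. Fixed compound concentration with DMPC 50–1000 μM, incubated 30 min at 37 °C, pH 7.4; spectra 250–500 nm against compound-free references. Second-derivative values fitted (nonlinear least squares) versus lipid concentration to give Kp; lipid molar volume 0.66 L mol⁻¹; mean ± SD of at least three experiments.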

Data set [13] can be described thus: Antiproliferative activity against human A375-C5 cells assessed as reduction in cell viability incubated for 48 hrs by sulforhodamine B assay. In kind it is functional. The settings on record: A375-C5, 48 h. In a few lines:
as §1

The subject of data set [14] is NCI-H460. Nature of the data set: Cytotoxicity against human NCI-H460 cells assessed as reduction in cell viability at 1 times of GI50 incubated for 48 hrs by MTT assay relative to control. It counts as functional. In a few lines: as §2
Data set [15] deals with NCI-H460. Nature of the data set: Induction of mitotic arrest in human NCI-H460 cells assessed as decrease in chromosome align at metaphase plate at 3 times of GI50 incubated for 15 hrs by DAPI staining based fluorescence microscopy. In kind it is functional, cell-based. In short, it runs like this:
as §4

For data set [16], the system named is NCI-H460. Nature of the data set: Induction of mitotic arrest in human NCI-H460 cells assessed as multipolar spindles at 3 times of GI50 incubated for 15 hrs by fluorescence microscopy (reference value: 2 %). It counts as functional. In short, it runs like this:
as §4

A word on the GI50: it is the concentration giving 50% growth inhibition. The logP is the decadic logarithm of the partition coefficient of the neutral form, usually between octanol and water. Read a high logP as higher lipophilicity.

Active and inactive are the calls of the source. The rule behind the calls is not given here.

For the compound `COc1cc(/C=C/C(=O)c2ccc(C)s2)cc(OC)c1OC`, the GI50 in the data set on MCF7 stood at 5.56 µM; in the data set with NCI-H460 [7], 6.28 µM; in data set [13], 5.7 µM. Besides, the Activity is 46.8% in the data set on NCI-H460 [1]; 25.8 - 49.37% in the data set with NCI-H460 [2]; 96.9% in the data set with NCI-H460 [10]; 51.8% with NCI-H460 [11]; 67.9% with NCI-H460 [14]; 28% with NCI-H460 [16]. For the same compound, the outcome with NCI-H460 [3], in the data set on NCI-H460 [4], in the data set on NCI-H460 [5], in the data set with NCI-H460 [8], with NCI-H460 [9] and with NCI-H460 [15] was Active. Further, in data set [6], the logP at 0.5 h worked out at 3.23. Also, the “log Kp” value in data set [12] is on record as 3.53.
